# Test system: MDA-MB-231 cells
# Test: Scratch cell migration assay
# Type: cell-based
# Settings: 1 μM, MDA-MB-231, 18 hr
# How it was run: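 MDA-MB-231 cells were grown at 37°C, 5% CO2, in high-glucose DMEM with 10% FBS, L-glutamine, penicillin/streptomycin and 15 mM HEPES. A scratch was made in a confluent monolayer, then test compound or 1% DMSO (solvent control) was added in normal growth medium. The same scratch area was photographed at 0 and 18–24 hr. Duplicate or single wells; four independent experiments; images representative.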
structure (smiles),measurement,value
CN(C)Cc1cccc(N/C(=C2\C(=O)Nc3cc(C(N)=O)ccc32)c2ccccc2)c1 [BIX02188],Effect on scratch healing (cell migration),showed inhibition of scratch healing

# Source: article PMC5784828 (Biochemical and biophysical research communications, 2018)
